Results as given in ChEMBL document CHEMBL2401679, “Synthesis and on-target antibacterial activity of novel 3-elongated arylalkoxybenzamide derivatives as inhibitors of the bacterial cell division protein FtsZ” (2013).
In brackets after ≈: the same amount, converted by molar mass.

Legend:
Type in all cases: functional
[1] = system: Bacillus subtilis; assay: Inhibition of cell division in penicillin-susceptible Bacillus subtilis ATCC 9372 assessed as lowest concentration required to filamentation after 5 hrs by phase-contrast light microscopy analysis
How it was run: (§1)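 Cell morphology of B. subtilis ATCC9372 or S. aureus ATCC25923 was examined by phase-contrast light microscopy. The value recorded is the lowest compound concentration at which B. subtilis filamentation or S. aureus ballooning appeared. This is taken as on-target cell division inhibition.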

[2] = system: Streptococcus pneumoniae; assay: Antibacterial activity against penicillin-susceptible Streptococcus pneumoniae ATCC 49619 after 24 hrs by broth microdilution method; settings: ATCC 49619, 24 h
How it was run: (§2)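 MIC by broth microdilution following the NCCLS standard method. Test strains were penicillin-susceptible: B. subtilis ATCC9372, S. aureus ATCC25923, S. pneumoniae ATCC49619 and Streptococcus pyogenes PS.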

[3] = system: Staphylococcus aureus; assay: Inhibition of cell division in penicillin-susceptible Staphylococcus aureus ATCC 25923 assessed as lowest concentration required to ballooning after 5 hrs by phase-contrast light microscopy analysis; how it was run: as §1
[4] = system: Staphylococcus aureus; assay: Antibacterial activity against penicillin-resistant Staphylococcus aureus clinical isolate after 24 hrs by broth microdilution method
How it was run: (§3)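 MIC by standard broth microdilution following NCCLS recommendations. S. aureus ATCC29213 is a […] strain. The S. aureus PR strain is a penicillin-resistant clinical isolate that has not been characterized. The MIC was taken as the in vitro antibacterial activity value.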

[5] = system: Bacillus subtilis; assay: Antibacterial activity against penicillin-susceptible Bacillus subtilis ATCC 9372 after 24 hrs by broth microdilution method; settings: ATCC 9372, 24 h; how it was run: as §2
[6] = system: Streptococcus pyogenes; assay: Antibacterial activity against penicillin-susceptible Streptococcus pyogenes after 24 hrs by broth microdilution method; how it was run: as §2
[7] = system: Staphylococcus aureus; assay: Antibacterial activity against penicillin-susceptible Staphylococcus aureus ATCC 25923 after 24 hrs by broth microdilution method; settings: ATCC 25923, 24 h; how it was run: as §2
[8] = system: Staphylococcus aureus; assay: Antibacterial activity against […] Staphylococcus aureus ATCC 29213 after 24 hrs by broth microdilution method; settings: ATCC 29213, 24 h; how it was run: as §3

NC(=O)c1cccc(OCCCBr)c1
INH [1]: 128 µg/mL | MIC [2]: > 128 µg/mL | INH [3]: 32 µg/mL | MIC [4]: 128 µg/mL (≈ 496 µM) | MIC [5]: 128 µg/mL (≈ 496 µM) | MIC [6]: > 128 µg/mL | MIC [7]: 64 µg/mL (≈ 248 µM) | MIC [8]: 64 µg/mL (≈ 248 µM)

NC(=O)c1cccc(OCCBr)c1
INH [1]: 64 µg/mL | MIC [2]: > 128 µg/mL | INH [3]: 16 µg/mL | MIC [4]: 128 µg/mL (≈ 524 µM) | MIC [5]: 128 µg/mL (≈ 524 µM) | MIC [6]: > 128 µg/mL | MIC [7]: 64 µg/mL (≈ 262 µM) | MIC [8]: 128 µg/mL (≈ 524 µM)

NC(=O)c1cccc(OCCCSc2nc3ccccc3s2)c1
INH [1]: 512 µg/mL | MIC [2]: > 128 µg/mL | INH [3]: 256 µg/mL | MIC [4]: > 128 µg/mL | MIC [5]: 512 µg/mL (≈ 1490 µM) | MIC [6]: > 128 µg/mL | MIC [7]: 512 µg/mL (≈ 1490 µM) | MIC [8]: > 128 µg/mL

NC(=O)c1cccc(OCCCCn2ccnc2)c1
INH [1]: 128 µg/mL | MIC [2]: > 128 µg/mL | INH [3]: 128 µg/mL | MIC [4]: > 128 µg/mL | MIC [5]: 128 µg/mL (≈ 494 µM) | MIC [6]: > 128 µg/mL | MIC [7]: 256 µg/mL (≈ 987 µM) | MIC [8]: > 128 µg/mL

CCOCCCCCOc1cccc(C(N)=O)c1
INH [1]: 64 µg/mL | MIC [2]: > 128 µg/mL | INH [3]: 128 µg/mL | MIC [4]: 64 µg/mL (≈ 255 µM) | MIC [5]: 64 µg/mL (≈ 255 µM) | MIC [6]: > 128 µg/mL | MIC [7]: 64 µg/mL (≈ 255 µM) | MIC [8]: 64 µg/mL (≈ 255 µM)

NC(=O)c1cccc(OCCCOc2ccccc2)c1
INH [1]: 8 µg/mL | MIC [2]: > 128 µg/mL | INH [3]: 1024 µg/mL | MIC [4]: > 128 µg/mL | MIC [5]: 32 µg/mL (≈ 118 µM) | MIC [6]: > 128 µg/mL | MIC [7]: 1020 µg/mL (≈ 3770 µM) | MIC [8]: > 128 µg/mL

NC(=O)c1cccc(OCCCCOc2ccc([N+](=O)[O-])cc2)c1
INH [1]: 32 µg/mL | MIC [2]: > 128 µg/mL | INH [3]: 512 µg/mL | MIC [4]: > 128 µg/mL | MIC [5]: 32 µg/mL (≈ 96.9 µM) | MIC [6]: > 128 µg/mL | MIC [7]: 1020 µg/mL (≈ 3100 µM) | MIC [8]: > 128 µg/mL

NC(=O)c1cccc(OCCCCCCBr)c1
INH [1]: 16 µg/mL | MIC [2]: > 128 µg/mL | INH [3]: 64 µg/mL | MIC [4]: 64 µg/mL (≈ 213 µM) | MIC [5]: 32 µg/mL (≈ 107 µM) | MIC [6]: > 128 µg/mL | MIC [7]: 64 µg/mL (≈ 213 µM) | MIC [8]: 64 µg/mL (≈ 213 µM)

NC(=O)c1cccc(OCCCCOc2ccc(Cl)cc2)c1
INH [1]: 0.25 µg/mL | MIC [2]: > 128 µg/mL | INH [3]: 256 µg/mL | MIC [4]: > 128 µg/mL | MIC [5]: 0.5 µg/mL (≈ 1.56 µM) | MIC [6]: > 128 µg/mL | MIC [7]: 1020 µg/mL (≈ 3200 µM) | MIC [8]: > 128 µg/mL

NC(=O)c1cccc(O)c1
INH [1]: 4096 µg/mL | MIC [2]: > 128 µg/mL | INH [3]: 4096 µg/mL | MIC [4]: 4100 µg/mL (≈ 29900 µM) | MIC [5]: 512 µg/mL (≈ 3730 µM) | MIC [6]: > 128 µg/mL | MIC [7]: 4100 µg/mL (≈ 29900 µM) | MIC [8]: 4100 µg/mL (≈ 29900 µM)

COc1ccc(OCCCOc2cccc(C(N)=O)c2)cc1
INH [1]: 1024 µg/mL | MIC [2]: > 128 µg/mL | INH [3]: 512 µg/mL | MIC [4]: > 128 µg/mL | MIC [5]: 1020 µg/mL (≈ 3400 µM) | MIC [6]: > 128 µg/mL | MIC [7]: 1020 µg/mL (≈ 3400 µM) | MIC [8]: > 128 µg/mL

NC(=O)c1cccc(OCCCCOc2ccccc2)c1
INH [1]: 32 µg/mL | MIC [2]: 128 µg/mL (≈ 449 µM) | INH [3]: 512 µg/mL | MIC [4]: > 128 µg/mL | MIC [5]: 64 µg/mL (≈ 224 µM) | MIC [6]: > 128 µg/mL | MIC [7]: 1020 µg/mL (≈ 3590 µM) | MIC [8]: > 128 µg/mL

NC(=O)c1cccc(OCCCCl)c1
INH [1]: 64 µg/mL | MIC [2]: > 128 µg/mL | INH [3]: 64 µg/mL | MIC [4]: 64 µg/mL (≈ 300 µM) | MIC [5]: 128 µg/mL (≈ 599 µM) | MIC [6]: > 128 µg/mL | MIC [7]: 64 µg/mL (≈ 300 µM) | MIC [8]: 64 µg/mL (≈ 300 µM)

NC(=O)c1cccc(OCCCn2cncn2)c1
INH [1]: 16 µg/mL | MIC [2]: > 128 µg/mL | INH [3]: 1024 µg/mL | MIC [4]: > 128 µg/mL | MIC [5]: 32 µg/mL (≈ 130 µM) | MIC [6]: > 128 µg/mL | MIC [7]: 2050 µg/mL (≈ 8320 µM) | MIC [8]: > 128 µg/mL

NC(=O)c1cccc(OCCSc2nc3ccccc3s2)c1
INH [1]: 16 µg/mL | MIC [2]: > 128 µg/mL | INH [3]: 1024 µg/mL | MIC [4]: > 128 µg/mL | MIC [5]: 32 µg/mL (≈ 96.8 µM) | MIC [6]: > 128 µg/mL | MIC [7]: 2050 µg/mL (≈ 6200 µM) | MIC [8]: > 128 µg/mL

CCCOCCCCCOc1cccc(C(N)=O)c1
INH [1]: 8 µg/mL | MIC [2]: > 128 µg/mL | INH [3]: 32 µg/mL | MIC [4]: 32 µg/mL (≈ 121 µM) | MIC [5]: 32 µg/mL (≈ 121 µM) | MIC [6]: > 128 µg/mL | MIC [7]: 16 µg/mL (≈ 60.3 µM) | MIC [8]: 32 µg/mL (≈ 121 µM)

NC(=O)c1cccc(OCCCCSc2nc3ccccc3s2)c1
INH [1]: 128 µg/mL | MIC [2]: > 128 µg/mL | INH [3]: 512 µg/mL | MIC [4]: > 128 µg/mL | MIC [5]: 128 µg/mL (≈ 357 µM) | MIC [6]: > 128 µg/mL | MIC [7]: 1020 µg/mL (≈ 2860 µM) | MIC [8]: > 128 µg/mL

NC(=O)c1cccc(OCCCOc2ccc(Cl)cc2)c1
INH [1]: 4 µg/mL | MIC [2]: > 128 µg/mL | INH [3]: 512 µg/mL | MIC [4]: > 128 µg/mL | MIC [5]: 16 µg/mL (≈ 52.3 µM) | MIC [6]: > 128 µg/mL | MIC [7]: 1020 µg/mL (≈ 3350 µM) | MIC [8]: > 128 µg/mL

NC(=O)c1cccc(OCCCCCCl)c1
INH [1]: 32 µg/mL | MIC [2]: > 128 µg/mL | INH [3]: 32 µg/mL | MIC [4]: 32 µg/mL (≈ 132 µM) | MIC [5]: 64 µg/mL (≈ 265 µM) | MIC [6]: > 128 µg/mL | MIC [7]: 32 µg/mL (≈ 132 µM) | MIC [8]: 32 µg/mL (≈ 132 µM)

NC(=O)c1cccc(OCCCCCBr)c1
INH [1]: 32 µg/mL | MIC [2]: > 128 µg/mL | INH [3]: 64 µg/mL | MIC [4]: 32 µg/mL (≈ 112 µM) | MIC [5]: 64 µg/mL (≈ 224 µM) | MIC [6]: > 128 µg/mL | MIC [7]: 32 µg/mL (≈ 112 µM) | MIC [8]: 16 µg/mL (≈ 55.9 µM)
